Experimental data reported in ChEMBL document CHEMBL2331458, “Examination of the mode of action of the almiramide family of natural products against the kinetoplastid parasite Trypanosoma brucei” (J Nat Prod, 2013).
Activity calls are given as the source filed them. No cut-off for these calls is given here. Starred links: 1 amine or outer side, 2 acyl side, 3 side chain; linkers in the order of their positions; H or OH if unused. Non-standard residues stand in square brackets, D forms with d. Residues, ends and D or L forms follow the SMILES beside them. *: point of attachment. BODIPY(FL) = CC1=CC(C)=[N+]2C1=Cc1ccc(CCC(=O)*)n1[B-]2(F)F; Ethylenediamine = C(CN[*:2])N[*:1]; NMeF = CN[C@@H](Cc1ccccc1)C(=O)O; X1 = CN(CCCCCCCCC(=O)[*:2])[*:1]; Oct(7)enoyl = C=CCCCCCC(=O)*; NMeV = CN[C@H](C(=O)O)C(C)C; NMeA = CN[C@@H](C)C(=O)O

Key:
[1] = system: Trypanosoma brucei brucei; test: Antiparasitic activity against Trypanosoma brucei brucei 427-221 assessed as growth inhibition up to 3.1 uM after 48 hrs by cellTiter-Glo assay; format: functional, organism-based
In short: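 T. b. brucei 427-221 bloodstream forms, grown in HMI-9 with 10% FBS and 10% Serum Plus at 37 °C, 5% CO2. Seeded at 2×10^4/mL with DMSO-serially diluted compound (1% DMSO final) for 48 h. Thimerosal 2 µM final served as positive control. Viability read by CellTiter-Glo ATP luminescence; % inhibition normalized to controls, IC50 by curve fit.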

[2] = Drug uptake in 120 hrs post fertilized zebrafish embryo intestinal tract at 1 to 270 uM after 3 hrs by confocal microscopic analysis; format: ADME, Danio rerio; conditions: in vivo
In short: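 Zebrafish embryos at 48 and 120 h post fertilization were incubated with fluorescent probe or fluorophore control in methylene blue-free egg water at 270, 90, 30 and 0 µM, three embryos per treatment. Localization was imaged by confocal microscopy after 3 h.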

[3] = system: Trypanosoma brucei brucei; test: Binding affinity to Trypanosoma brucei brucei 427-221 kinetoplast DNA at 5 uM after 1 hr by DAPI staining method
In short: (§1)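 Procyclic trypanosomes spread on glass, dried, fixed in 70% EtOH, then permeabilized in PBS/0.2% Triton for 20 min and blocked in PBS/0.5% gelatin. Anti-aldolase (1:500, 1 h) marked glycosomes. Cells were then stained 1 h with probe (5 or 50 µM) plus Alexa 594 anti-rabbit and 100 ng/mL DAPI. Imaged by epifluorescence at 100× oil.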

[4] = Drug uptake in Trypanosoma brucei brucei 427-221 cytosol at 5 uM after 1 hr by DAPI staining method; format: ADME; in short: as §1
[5] = system: Trypanosoma brucei brucei; test: Binding affinity to Trypanosoma brucei brucei 427-221 GIM5 at 50 uM by […] staining method; in short: as §1
[6] = Drug uptake in Trypanosoma brucei brucei 427-221 nucleus at 5 uM after 1 hr by DAPI staining method; format: ADME; in short: as §1
[7] = system: Trypanosoma brucei brucei; test: Binding affinity to Trypanosoma brucei brucei 427-221 PEX11 at 50 uM by […] staining method; in short: as §1

With `C=CCCCCCC(=O)N(C)[C@H](C(=O)N(C)[C@H](C(=O)N(C)[C@H](C(=O)N(C)[C@@H](C)C(=O)N(C)[C@@H](Cc1ccccc1)C(=O)N(C)CCCCCCCCC(=O)NCCNC(=O)CCC1=[N+]2C(=Cc3c(C)cc(C)n3[B-]2(F)F)C=C1)C(C)C)C(C)C)C(C)C` ({Oct(7)enoyl}-[NMeV][NMeV][NMeV][NMeA][NMeF][X1]-{Ethylenediamine-BODIPY(FL)}) the Activity [1] was “Active”, the Drug uptake [2] was “Not Active” and the Activity [3] was “inactive”. The Drug uptake [4] was “Active”, the Activity [5] was “Active” and the Drug uptake [6] was “Not Active”. The Activity [7] was “Active”.
